Results on 1 compound are retold here after ChEMBL document CHEMBL3593206, “SAR Studies of Exosite-Binding Substrate-Selective Inhibitors of A Disintegrin And Metalloprotease 17 (ADAM17) and Application as Selective in Vitro Probes” (J Med Chem, 2015).

The target in the test is Disintegrin and metalloproteinase domain-containing protein 17 (Homo sapiens, UniProt P78536). Kind of test: Inhibition of ADAM17 in human THP1 cells assessed as inhibition of LPS-stimulated TNFalpha cleavage after 1 hr by AlphaScreen assay. It counts as cell-based, THP-1. A digest of the protocol: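 THP-1 cells grown in RPMI 1640 with 10% FBS and 0.05 mM 2-mercaptoethanol; 3000 cells per well. Compound given in 3% DMSO for 1 h, then LPS added (1 μg/mL final) and cells incubated overnight at 37 °C. TNFα detected by AlphaScreen using anti-TNFα acceptor beads and streptavidin donor beads, each step 1 h in the dark at RT.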
Disintegrin and metalloproteinase domain-containing protein 17, sequence (P78536 whole entry, the tested form may be a part): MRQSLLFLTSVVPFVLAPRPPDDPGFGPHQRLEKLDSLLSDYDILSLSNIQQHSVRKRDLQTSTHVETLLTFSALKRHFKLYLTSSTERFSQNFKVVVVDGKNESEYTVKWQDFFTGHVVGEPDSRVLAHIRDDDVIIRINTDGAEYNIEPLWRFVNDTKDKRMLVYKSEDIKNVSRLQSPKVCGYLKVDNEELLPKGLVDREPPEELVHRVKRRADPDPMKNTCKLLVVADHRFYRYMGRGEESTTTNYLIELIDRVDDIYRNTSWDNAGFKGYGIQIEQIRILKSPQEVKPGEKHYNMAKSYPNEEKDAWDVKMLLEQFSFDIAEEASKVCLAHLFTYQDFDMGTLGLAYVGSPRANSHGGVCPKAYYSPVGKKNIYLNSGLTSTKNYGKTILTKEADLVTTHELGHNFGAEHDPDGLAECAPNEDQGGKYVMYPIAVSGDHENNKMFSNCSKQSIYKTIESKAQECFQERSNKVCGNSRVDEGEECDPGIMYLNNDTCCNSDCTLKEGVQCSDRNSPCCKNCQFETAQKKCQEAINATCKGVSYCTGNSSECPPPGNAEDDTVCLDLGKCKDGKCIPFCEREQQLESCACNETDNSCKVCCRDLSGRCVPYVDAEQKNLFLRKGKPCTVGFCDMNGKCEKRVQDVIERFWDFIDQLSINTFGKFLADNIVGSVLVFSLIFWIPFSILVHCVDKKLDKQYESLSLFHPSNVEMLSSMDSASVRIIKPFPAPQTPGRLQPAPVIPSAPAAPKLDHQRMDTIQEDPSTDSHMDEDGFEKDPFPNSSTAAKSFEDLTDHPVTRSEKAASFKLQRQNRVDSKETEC

With `O=C1NC[C@@H](Cc2ccc(O)cc2)N(C[C@@H]2CCCN2C[C@@H](Cc2ccc3ccccc3c2)N2CC(Cc3ccc(O)cc3)N(CCC34CC5CC(CC(C5)C3)C4)C(=O)C2=O)C1=O` (single isomer, unassigned), the 50% inhibitory concentration (IC50) was 100 µM.
